Measured values published in ChEMBL document CHEMBL1154451, “Simple and efficient synthesis of novel glycosyl thiourea derivatives as potential antitumor agents” (Eur J Med Chem, 2008).

Assays:
[1] = Cytotoxicity against human PG cells after 48 hrs by MTT assay; format: functional, cell-based
Summary of the method: (§1)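 Tumour cells seeded at 3–5 × 10⁴ cells/mL and cultured 24 h, then medium containing test compound at various concentrations added (plain medium for controls). Exposure 48 h, followed by MTT read-out with absorbance measured at 490 nm. EC50 values reported; compounds tested up to […].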

Bel-7402 = assay: Cytotoxicity against human Bel7402 cells after 48 hrs by MTT assay; format: functional, cell-based; details: Bel-7402, 48 h; summary of the method: as §1

## Cc1cn([C@H]2C[C@H](N=[N+]=[N-])[C@@H](CO)O2)c(=O)[nH]c1=O [ZIDOVUDINE]
[1]
  EC50: 580 nM
Bel-7402
  EC50: 4620 nM
